From ChEMBL document CHEMBL5321226, “Structure-directed identification of pyridine-2-methylamine derivatives as MmpL3 inhibitors for use as antitubercular agents” (Eur J Med Chem, 2023)
Values after ≈ are worked out from the molar mass of the structure shown.

Experiments:
Assay type in all cases: functional
Conditions in all cases: time 7-14 day
[1] = test system: Mycobacterium tuberculosis; assay: Antimycobacterial activity against multidrug resistant Mycobacterium tuberculosis V2475 assessed as bacterial growth inhibition incubated for 7 to 14 days by MABA assay
Summary of the method: (§1)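 Clinical M. tuberculosis isolates were tested in a microplate Alamar Blue assay (MABA), with isoniazid, rifampin, levofloxacin, ofloxacin and kanamycin as positive controls. The MIC is the lowest concentration giving at least a 90% reduction of the bacterial growth signal, averaged over three individual measurements.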

[2] = test system: Mycobacterium tuberculosis; assay: Antimycobacterial activity against multidrug resistant Mycobacterium tuberculosis KZN494 assessed as bacterial growth inhibition incubated for 7 to 14 days by MABA assay; summary of the method: as §1
[3] = test system: Mycobacterium tuberculosis; assay: Antimycobacterial activity against extensively drug resistant Mycobacterium tuberculosis R506 assessed as bacterial growth inhibition incubated for 7 to 14 days by MABA assay; summary of the method: as §1
[4] = test system: Mycobacterium tuberculosis; assay: Antimycobacterial activity against extensively drug resistant Mycobacterium tuberculosis TF274 assessed as bacterial growth inhibition incubated for 7 to 14 days by MABA assay; summary of the method: as §1
[5] = test system: Mycobacterium tuberculosis; assay: Antimycobacterial activity against N-cycloheptyl-4,6-dimethyl-1H-indole-2-carboxamide-resistant Mycobacterium tuberculosis IAR2 harboring MmpL3 S288T mutant assessed as bacterial growth inhibition incubated for 7 to 14 days by MABA assay

NC[C@H]1O[C@H](O[C@H]2[C@H](O)[C@@H](O[C@H]3O[C@H](CO)[C@@H](O)[C@H](N)[C@H]3O)[C@H](N)C[C@@H]2N)[C@H](O)[C@@H](O)[C@@H]1O [KANAMYCIN]
MIC90 [1]: 2 µg/mL (≈ 4.13 µM) | MIC90 [2]: 2 µg/mL (≈ 4.13 µM) | MIC90 [3]: > 128 µg/mL | MIC90 [4]: > 128 µg/mL

Cc1cc(C)c2cc(C(=O)NC3CCCCCC3)[nH]c2c1
MIC90 [5]: 0.013 µg/mL (≈ 0.0457 µM)

C[C@H]1COc2c(N3CCN(C)CC3)c(F)cc3c(=O)c(C(=O)O)cn1c23 [LEVOFLOXACIN ANHYDROUS]
MIC90 [3]: 2 µg/mL (≈ 5.53 µM) | MIC90 [4]: 1 µg/mL (≈ 2.77 µM)

CC1COc2c(N3CCN(C)CC3)c(F)cc3c(=O)c(C(=O)O)cn1c23 (stereo not given) [OFLOXACIN]
MIC90 [1]: 0.5 µg/mL (≈ 1.38 µM) | MIC90 [2]: 0.5 µg/mL (≈ 1.38 µM) | MIC90 [3]: 4 µg/mL (≈ 11.1 µM) | MIC90 [4]: 8 µg/mL (≈ 22.1 µM)

NNC(=O)c1ccncc1 [ISONIAZID]
MIC90 [1]: 16 µg/mL (≈ 117 µM) | MIC90 [2]: 16 µg/mL (≈ 117 µM) | MIC90 [3]: 8 µg/mL (≈ 58.3 µM) | MIC90 [4]: 8 µg/mL (≈ 58.3 µM) | MIC90 [5]: 0.04 µg/mL (≈ 0.292 µM)

CO[C@H]1/C=C/O[C@@]2(C)Oc3c(C)c(O)c4c(O)c(c(/C=N/N5CCN(C)CC5)c(O)c4c3C2=O)NC(=O)/C(C)=C\C=C\[C@H](C)[C@H](O)[C@@H](C)[C@@H](O)[C@@H](C)[C@H](OC(C)=O)[C@@H]1C [RIFAMPIN]
MIC90 [1]: 4 µg/mL (≈ 4.86 µM) | MIC90 [2]: 128 µg/mL (≈ 156 µM) | MIC90 [3]: > 128 µg/mL | MIC90 [4]: > 128 µg/mL

c1ccc(-c2ccc(-c3ccnc(CN4CCC5(CCCC5)CC4)c3)cc2)cc1
MIC90 [1]: 0.063 µg/mL (≈ 0.165 µM) | MIC90 [2]: 0.016 µg/mL (≈ 0.0418 µM) | MIC90 [3]: 0.031 µg/mL (≈ 0.081 µM) | MIC90 [4]: 0.004 µg/mL (≈ 0.0105 µM) | MIC90 [5]: 1 µg/mL (≈ 2.61 µM)
